Measurements as given in ChEMBL document CHEMBL4765345, “Design, synthesis, and biological evaluation of dual targeting inhibitors of histone deacetylase 6/8 and bromodomain BRPF1” (Eur J Med Chem, 2020).

Key:
[1] = test system: THP-1; experiment: Antiproliferative activity against human THP-1 assessed as reduction in cell growth at 100 uM by CellTiter-non radioactive cell proliferation assay; assay type: functional
[2] = test system: HL-60; experiment: Antiproliferative activity against human HL60 assessed as reduction in cell growth at 1 uM by CellTiter-non radioactive cell proliferation assay; assay type: functional
[3] = molecular target: T1, Peregrin (Homo sapiens, UniProt P55201); experiment: Binding affinity to BRPF1 (unknown origin) by Isothermal titration calorimetry; conditions: read-out: Kd
T1 sequence (P55201 whole entry): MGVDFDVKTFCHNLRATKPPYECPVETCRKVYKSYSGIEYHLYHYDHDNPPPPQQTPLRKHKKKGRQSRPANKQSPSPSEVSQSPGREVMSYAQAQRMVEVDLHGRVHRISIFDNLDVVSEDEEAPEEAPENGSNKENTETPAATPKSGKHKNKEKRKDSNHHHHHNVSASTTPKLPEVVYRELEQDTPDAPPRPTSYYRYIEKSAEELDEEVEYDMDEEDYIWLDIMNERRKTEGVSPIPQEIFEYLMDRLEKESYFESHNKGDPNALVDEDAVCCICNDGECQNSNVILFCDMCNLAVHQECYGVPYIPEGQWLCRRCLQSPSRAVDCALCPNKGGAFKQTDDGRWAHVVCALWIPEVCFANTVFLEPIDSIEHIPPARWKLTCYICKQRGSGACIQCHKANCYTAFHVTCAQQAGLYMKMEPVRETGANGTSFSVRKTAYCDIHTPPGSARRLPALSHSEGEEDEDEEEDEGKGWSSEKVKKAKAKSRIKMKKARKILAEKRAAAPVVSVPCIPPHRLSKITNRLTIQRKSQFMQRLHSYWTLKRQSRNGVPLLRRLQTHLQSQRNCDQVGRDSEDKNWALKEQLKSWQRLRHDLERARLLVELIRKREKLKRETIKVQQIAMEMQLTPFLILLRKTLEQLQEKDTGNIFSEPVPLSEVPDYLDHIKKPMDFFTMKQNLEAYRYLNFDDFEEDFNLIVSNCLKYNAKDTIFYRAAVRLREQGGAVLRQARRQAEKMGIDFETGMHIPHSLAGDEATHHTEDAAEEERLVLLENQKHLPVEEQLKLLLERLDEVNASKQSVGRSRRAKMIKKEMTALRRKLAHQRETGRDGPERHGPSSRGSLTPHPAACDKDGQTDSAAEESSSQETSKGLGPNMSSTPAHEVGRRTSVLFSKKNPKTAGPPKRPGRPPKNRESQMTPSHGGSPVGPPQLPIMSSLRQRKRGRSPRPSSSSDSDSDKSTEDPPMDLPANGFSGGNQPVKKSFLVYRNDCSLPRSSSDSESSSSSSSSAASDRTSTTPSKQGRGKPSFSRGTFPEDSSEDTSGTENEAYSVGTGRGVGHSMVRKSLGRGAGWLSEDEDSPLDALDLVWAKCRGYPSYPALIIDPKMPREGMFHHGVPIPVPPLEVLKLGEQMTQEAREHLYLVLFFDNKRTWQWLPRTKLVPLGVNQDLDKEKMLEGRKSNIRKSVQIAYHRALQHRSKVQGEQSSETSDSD
How it was run: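 Isothermal titration calorimetry with recombinant BRPF1 (200–400 μM) in the injection syringe titrated into ligand (20–40 μM) in the sample cell. Kd was fitted from the titrations and reported with its P99 interval.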

[4] = test system: THP-1; experiment: Antiproliferative activity against human THP-1 assessed as reduction in cell growth at 1 uM by CellTiter-non radioactive cell proliferation assay; assay type: functional
[5] = molecular target: T2, Histone deacetylase 1 (Homo sapiens, UniProt Q13547); experiment: Inhibition of recombinant human HDAC1 using Z-(Ac)Lys-AMC as substrate after 90 mins by fluorescence based micro plate assay
How it was run: (§1)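 Recombinant human HDAC1 or HDAC6 incubated 90 min at 37 °C with 10.5 μM ZMAL (Z-(Ac)Lys-AMC) and increasing inhibitor concentrations, using a homogeneous fluorescence assay. Fluorescence read at Ex 390/Em 460 nm.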

[6] = test system: HL-60; experiment: Antiproliferative activity against human HL60 assessed as reduction in cell growth at 100 uM by CellTiter-non radioactive cell proliferation assay; assay type: functional
[7] = test system: HL-60; experiment: Antiproliferative activity against human HL60 assessed as reduction in cell growth at 20 uM by CellTiter-non radioactive cell proliferation assay; assay type: functional
[8] = molecular target: T3, Protein deacetylase HDAC6 (Homo sapiens, UniProt Q9UBN7); experiment: Inhibition of recombinant human HDAC6 using Z-(Ac)Lys-AMC as substrate after 90 mins by fluorescence based micro plate assay; how it was run: as §1
T3 sequence (Q9UBN7 whole entry): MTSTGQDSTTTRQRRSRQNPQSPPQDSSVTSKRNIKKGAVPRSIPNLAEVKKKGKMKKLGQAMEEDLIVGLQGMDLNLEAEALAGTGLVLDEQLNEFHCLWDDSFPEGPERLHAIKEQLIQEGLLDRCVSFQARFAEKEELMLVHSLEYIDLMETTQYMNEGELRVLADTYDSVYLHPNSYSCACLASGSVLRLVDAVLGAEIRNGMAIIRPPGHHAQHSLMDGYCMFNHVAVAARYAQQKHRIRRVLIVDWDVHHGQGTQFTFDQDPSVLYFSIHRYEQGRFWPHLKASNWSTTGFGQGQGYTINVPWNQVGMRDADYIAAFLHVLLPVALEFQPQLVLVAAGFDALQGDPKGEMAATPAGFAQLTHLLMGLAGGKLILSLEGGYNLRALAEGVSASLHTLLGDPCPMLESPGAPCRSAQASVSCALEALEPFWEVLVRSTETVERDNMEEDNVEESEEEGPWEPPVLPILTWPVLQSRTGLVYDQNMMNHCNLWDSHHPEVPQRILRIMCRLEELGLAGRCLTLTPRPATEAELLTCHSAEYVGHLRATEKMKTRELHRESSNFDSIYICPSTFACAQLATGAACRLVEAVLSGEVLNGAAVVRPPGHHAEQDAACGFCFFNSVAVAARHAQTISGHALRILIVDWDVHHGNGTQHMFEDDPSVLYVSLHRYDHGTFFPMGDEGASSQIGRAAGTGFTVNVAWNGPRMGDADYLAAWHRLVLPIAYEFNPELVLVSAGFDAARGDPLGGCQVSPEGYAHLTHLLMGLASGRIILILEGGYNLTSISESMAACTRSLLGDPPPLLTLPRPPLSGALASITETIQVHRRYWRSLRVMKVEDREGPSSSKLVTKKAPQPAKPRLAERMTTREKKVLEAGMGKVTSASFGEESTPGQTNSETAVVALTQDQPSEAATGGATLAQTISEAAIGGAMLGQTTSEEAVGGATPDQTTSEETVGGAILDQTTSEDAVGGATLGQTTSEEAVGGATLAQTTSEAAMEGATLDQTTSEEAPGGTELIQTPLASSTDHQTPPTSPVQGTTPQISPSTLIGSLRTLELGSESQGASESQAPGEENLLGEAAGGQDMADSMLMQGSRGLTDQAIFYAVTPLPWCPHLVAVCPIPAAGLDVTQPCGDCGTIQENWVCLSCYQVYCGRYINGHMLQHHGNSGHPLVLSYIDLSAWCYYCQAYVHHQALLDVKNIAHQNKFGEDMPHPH

[9] = molecular target: T4, Histone deacetylase 8 (Homo sapiens, UniProt Q9BY41); experiment: Inhibition of human recombinant HDAC8 using H2N-Arg-His-Lys(Ac)-Lys(Ac)-AMC as substrate after 90 mins by fluorescence based micro plate assay
T4 sequence (Q9BY41 whole entry): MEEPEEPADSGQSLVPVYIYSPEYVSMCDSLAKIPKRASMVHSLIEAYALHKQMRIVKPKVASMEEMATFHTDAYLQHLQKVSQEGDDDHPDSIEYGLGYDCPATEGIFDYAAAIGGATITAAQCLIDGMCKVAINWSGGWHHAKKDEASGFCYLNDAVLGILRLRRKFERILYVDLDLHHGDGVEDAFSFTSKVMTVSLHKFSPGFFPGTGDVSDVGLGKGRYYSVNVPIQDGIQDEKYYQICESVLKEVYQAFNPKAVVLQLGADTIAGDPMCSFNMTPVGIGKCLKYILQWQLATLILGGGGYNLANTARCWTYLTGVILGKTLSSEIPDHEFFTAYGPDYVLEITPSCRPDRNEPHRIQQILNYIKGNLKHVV

[10] = molecular target: T2, Histone deacetylase 1; experiment: Inhibition of recombinant human HDAC1 at 1 uM using Z-(Ac)Lys-AMC as substrate after 90 mins by fluorescence based micro plate assay; how it was run: as §1
[11] = molecular target: T5, Protein deacetylase HDAC6 (Homo sapiens) (UniProt Q9UBN7); experiment: Inhibition of recombinant human HDAC6 at 10 uM using Z-(Ac)Lys-AMC as substrate after 90 mins by fluorescence based micro plate assay; how it was run: as §1
T5 sequence (whole entry): T3 sequence (Q9UBN7 whole entry)

[12] = test system: THP-1; experiment: Antiproliferative activity against human THP-1 assessed as reduction in cell growth at 20 uM by CellTiter-non radioactive cell proliferation assay; assay type: functional
[13] = molecular target: T2, Histone deacetylase 1; experiment: Inhibition of recombinant human HDAC1 at 10 uM using Z-(Ac)Lys-AMC as substrate after 90 mins by fluorescence based micro plate assay; how it was run: as §1
[14] = molecular target: T5, Protein deacetylase HDAC6 (Homo sapiens); experiment: Inhibition of recombinant human HDAC6 at 1 uM using Z-(Ac)Lys-AMC as substrate after 90 mins by fluorescence based micro plate assay; how it was run: as §1
[15] = test system: HL-60; experiment: Antiproliferative activity against human HL60 assessed as reduction in cell growth at 4 uM by CellTiter-non radioactive cell proliferation assay; assay type: functional
How it was run: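 HL60 cells plated at 5000 per well and given inhibitor or DMSO vehicle immediately. Compounds diluted from 200x DMSO stocks; three replicates per concentration. Growth read by CellTiter 96 Aqueous (MTS) assay. GI50 is the concentration cutting metabolically active cells by 50% versus DMSO control, taken from absorbance against log concentration.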

[16] = test system: THP-1; experiment: Antiproliferative activity against human THP-1 assessed as reduction in cell growth at 4 uM by CellTiter-non radioactive cell proliferation assay; assay type: functional

T2 sequence (Q13547 whole entry): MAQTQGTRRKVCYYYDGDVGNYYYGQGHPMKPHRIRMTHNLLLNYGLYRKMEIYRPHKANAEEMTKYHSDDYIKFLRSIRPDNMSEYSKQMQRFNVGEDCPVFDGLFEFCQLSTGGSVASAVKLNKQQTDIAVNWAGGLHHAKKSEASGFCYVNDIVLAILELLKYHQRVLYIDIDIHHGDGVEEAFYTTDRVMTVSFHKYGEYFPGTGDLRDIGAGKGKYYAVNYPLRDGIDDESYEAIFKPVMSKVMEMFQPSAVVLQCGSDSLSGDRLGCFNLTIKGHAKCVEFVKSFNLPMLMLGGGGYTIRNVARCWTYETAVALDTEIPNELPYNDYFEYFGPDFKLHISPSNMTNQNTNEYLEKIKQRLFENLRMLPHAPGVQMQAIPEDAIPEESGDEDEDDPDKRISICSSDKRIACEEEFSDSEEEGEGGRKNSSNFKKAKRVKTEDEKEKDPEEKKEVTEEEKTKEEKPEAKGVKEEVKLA

Kd [3] [nM]	IC50 [5] [nM]	IC50 [8] [nM]	IC50 [9] [nM]	inhibition [10] [%]	inhibition [11] [%]	inhibition [13] [%]	inhibition [14] [%]	Compound	inhibition at 100 µM [1] [%]	inhibition at 1 µM [2] [%]	inhibition at 1 µM [4] [%]	inhibition at 100 µM [6] [%]	inhibition at 20 µM [7] [%]	inhibition at 20 µM [12] [%]	inhibition at 4 µM [15] [%]	inhibition at 4 µM [16] [%]
175	797	344	908	–	–	–	–	Cc1cc2cc(NS(=O)(=O)c3ccc(C(=O)NO)cc3)ccc2n(C)c1=O	78	3	0	34	6	–	–	–
–	–	–	113	–	–	–	–	Cc1cc2cc(NC(=O)c3cc(C(=O)NO)ccc3Cl)ccc2n(C)c1=O	–	–	–	–	–	–	–	–
–	–	–	465	2	33	26	3	Cc1cc2cc(NS(=O)(=O)Cc3cccc(C(=O)NO)c3)ccc2n(C)c1=O	0	–	0	0	0	0	0	–
–	–	–	–	–	–	–	–	COc1ccc(C(=O)NOCc2ccccc2)cc1S(=O)(=O)Nc1ccc2c(c1)cc(C)c(=O)n2C	–	2	–	13	–	20	–	–
–	–	–	–	–	–	–	–	COc1ccc(C(=O)NOCc2ccc(OC(C)=O)cc2)cc1S(=O)(=O)Nc1ccc2c(c1)cc(C)c(=O)n2C	27	0	–	95	0	3	–	–
–	–	–	–	–	–	–	–	COC(=O)c1ccc(CS(=O)(=O)Nc2ccc3c(c2)cc(C)c(=O)n3C)cc1	93	15	0	78	14	9	–	–
–	–	–	555	–	68	31	40	COc1ccc(C(=O)NO)cc1CNc1ccc2c(c1)cc(C)c(=O)n2C	–	–	–	–	–	–	–	–
–	–	–	–	–	–	–	–	Cc1cc2cc(NS(=O)(=O)Cc3ccc(C(=O)NOCc4ccc(O)cc4)cc3)ccc2n(C)c1=O	91	–	0	–	–	1	–	–
–	–	–	3190	–	84	20	28	Cc1cc2cc(NCc3cc(C(=O)NO)ccc3Cl)ccc2n(C)c1=O	–	–	–	–	–	–	–	–
–	–	–	158	4	63	29	14	COc1ccc(C(=O)NO)cc1CS(=O)(=O)Nc1ccc2c(c1)cc(C)c(=O)n2C	0	–	0	0	0	0	0	–
857	6900	709	65	–	–	–	–	COc1ccc(C(=O)NO)cc1C(=O)Nc1ccc2c(c1)cc(C)c(=O)n2C	–	–	–	–	–	–	–	–
234	–	–	560	13	59	31	13	Cc1cc2cc(NS(=O)(=O)c3cc(C(=O)NO)ccc3Cl)ccc2n(C)c1=O	21	–	–	33	32	8	29	16
–	–	–	–	–	–	–	–	COC(=O)c1ccc(S(=O)(=O)Nc2ccc3c(c2)cc(C)c(=O)n3C)cc1	95	5	0	68	22	85	–	–
1580	–	–	231	11	46	29	15	COc1cc(C(=O)NO)ccc1CS(=O)(=O)Nc1ccc2c(c1)cc(C)c(=O)n2C	–	–	–	0	0	0	0	–
